Assay results gathered from unrelated publications.
Observed: cell growth or viability

`Cc1n[nH]c2ccc3nc(-c4ccc(C(=O)NCCN(C)C)cc4)c4c(c3c12)CCCC4` has a GI50 of 37 nM (EOL1; 72 h).
With `COc1ccc(C=NNC(=O)c2nc3ccccc3s2)cc1OS(C)(=O)=O` the cell death was 44.5% (PC-3; MTT; 100 µM, 48 h).
For `Cc1nc(NC(=O)N2CCC[C@H]2C(N)=O)sc1-c1ccnc(C(C)(C)C(F)(F)F)c1`, the EC50 was 611 nM (NCI-H1048; ATP luminescence; 5 days).
`C=C(NC(=O)C(=C)NC(=O)c1csc(C2=N[C@@H]3c4csc(n4)[C@H]4NC(=O)c5csc(n5)[C@H]([C@](C)(O)[C@@H](C)O)NC(=O)[C@H]5CSC(=N5)/C(=C/C)NC(=O)[C@H]([C@@H](C)O)NC(=O)c5csc(n5)[C@]3(CC2)NC(=O)[C@H](C)NC(=O)C(=C)NC(=O)[C@H](C)NC(=O)[C@H]([C@@H](C)CC)N[C@@H]2C=Cc3c([C@H](C)O)cc(nc3[C@H]2O)C(=O)O[C@@H]4C)n1)C(N)=O` gave an EC50 of 900 nM (U-251).
With `CN(C)CCNC(=O)c1ccc(-c2nc3ccc4[nH]ncc4c3c3c2CCCCC3)cc1` the GI50 was 143 nM (EOL1; 72 h).
The cell death of `O=c1[nH]cc(F)c(=O)[nH]1` is reported as 10.7% (PC-3; MTT; 100 µM, 48 h).
The inhibition of `CCCCCCCCCCCCCCCCCCOc1ccccc1CC(=O)OCC[N+]1(C)CCOCC1` is reported as 60.1% (NCI-H522; SRB; 10 µM).
The inhibition of `Cc1nc(Nc2ncc(C(=O)Nc3c(C)cccc3Cl)s2)cc(N2CC[C@H](O)C2)n1` is reported as 91% (WSU-NHL; ATP luminescence; 10 µM, 72 h).
The inhibition of `CCCCCCCCCCCCCCCCCCOc1cccc(CC(=O)OCC[N+]2(C)CCOCC2)c1` is reported as 16.9% (NCI-H522; SRB; 10 µM).
For `NCCC(=O)Nc1cccc(/N=c2\cc(-c3ccc4c(c3)OCO4)oc3ccccc23)c1`, the inhibition was -1.71% (A549; CCK-8; 1 µM).
`CCCCCCCCCCCCCCCCCCOc1ccccc1CC(=O)OCC[N+](CC)(CC)CC` gave an inhibition of 89.5% (NCI-H522; SRB; 10 µM).
With `CCc1nc(C(N)=O)c(Nc2ccc(N3CCC(N4CCN(C)CC4)CC3)c(OC)c2)nc1NC1CCOCC1` the GI50 was 70 nM (EOL1; 72 h).
With `CCCCCCCCCCCCCCCCCCOc1cccc(CC(=O)OCC[N+]2(C)CCCCC2)c1` the inhibition was 28.5% (NCI-H522; SRB; 10 µM).
With `Cc1n[nH]c2ccc3nc(-c4ccc(C(=O)NCCN(C)C)cc4F)c4c(c3c12)CCCC4` the GI50 was 89 nM (EOL1; 72 h).
`NCCC(=O)Nc1ccccc1/N=c1\cc(-c2ccc3c(c2)OCCO3)oc2cc(F)ccc12` has an inhibition of -8.9% (A549; CCK-8; 1 µM).
With `CCCCCCCCCCCCCCCCCCOc1cccc(CC(=O)OCC[N+]2(C)CCCC2)c1` the inhibition was 36.6% (NCI-H522; SRB; 10 µM).
The inhibition of `Nc1nc2ccc(-c3c/c(=N\c4ccccc4NC(=O)CCN4CCOCC4)c4ccccc4o3)cc2o1` is reported as 16.4% (A549; CCK-8; 1 µM).
`CCCCCCCCCCCCCCCCCCOc1ccc(CC(=O)OCC[N+](CC)(CC)CC)cc1` gave an inhibition of 26.6% (NCI-H522; SRB; 10 µM).
For `COCCC(=O)Nc1ccccc1/N=c1\cc(-c2ccc3c(c2)OCO3)oc2ccccc12`, the inhibition was 4.66% (A549; CCK-8; 1 µM).
`CN(C)CCNC(=O)c1ccc(-c2nc3ccc4[nH]ncc4c3c3c2CCCC3)c(F)c1` gave a GI50 of 42 nM (EOL1; 72 h).
With `CCCCCCCCCCCCCCCCCCOc1ccccc1CC(=O)OCCC[N+](C)(C)C` the inhibition was 63.7% (NCI-H522; SRB; 10 µM).
`COc1ccc2/c(=N/c3ccccc3NC(=O)CN)cc(-c3ccc4c(c3)OCCO4)oc2c1` gave an inhibition of 0.19% (A549; CCK-8; 1 µM).
For `O=C(NN=Cc1ccc(O)cc1)c1nc2ccccc2s1`, the cell death was 39.6% (PC-3; MTT; 100 µM, 48 h).
`CS(=O)(=O)NCCC(=O)Nc1ccccc1/N=c1\cc(-c2ccc3nc(N)oc3c2)oc2ccccc12` has an inhibition of -5.4% (A549; CCK-8; 1 µM).
With `CCCCCCCCCCCCCCCCCCOc1ccc(CC(=O)OCC[N+]2(C)CCCC2)cc1` the inhibition was 3.23% (NCI-H522; SRB; 10 µM).
